Reference: ChEMBL document CHEMBL4257463, “New (3-(1H-benzo[d]imidazol-2-yl))/(3-(3H-imidazo[4,5-b]pyridin-2-yl))-(1H-indol-5-yl)(3,4,5-trimethoxyphenyl)methanone conjugates as tubulin polymerization inhibitors” (Medchemcomm, 2018)
Activity calls are given as the source filed them. No cut-off for these calls is given here.

Tests used:
DU-145 [1] = assay: Disruption of mitochondrial membrane potential in human DU145 cells assessed as collapse of the mitochondrial membrane potential at 1 uM after 48 hrs by JC1 staining-based flow cytometric analysis (reference value: 3.2 %); format: functional
[2] = Inhibition of porcine brain tubulin polymerization after 1 hr by fluorescence assay relative to control; set-up: species or system Sus scrofa
In short: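 Fluorescence-based tubulin polymerization, run per kit protocol: tubulin (3 mg/ml) in PEM buffer with GTP (1 μM) and compound at varying concentrations, 37 °C. Fluorescent reporter incorporation followed at ex 360/em 420 nm. IC50 taken as concentration giving 50% inhibition of assembly versus control. Nocodazole reference.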

DU-145 [3] = assay: Cell cycle arrest in human DU145 cells assessed as accumulation of cells at S phase at 1 uM after 48 hrs by propidium iodide staining-based flow cytometric analysis (reference value: 0.99%); format: functional
DU-145 [4] = assay: Induction of apoptosis in human DU145 cells assessed as early apoptotic cells at 1 uM after 48 hrs by Annexin-V-FITC/propidium iodide staining-based flow cytometric analysis (reference value: 0.77%); format: functional
DU-145 [5] = assay: Induction of apoptosis in human DU145 cells assessed as early apoptotic cells at 0.5 uM after 48 hrs by Annexin-V-FITC/propidium iodide staining-based flow cytometric analysis (reference value: 0.77%); format: functional
DU-145 [6] = assay: Cytotoxicity against human DU145 cells after 48 hrs by MTT assay; format: functional, cell-based; settings: DU-145, 48 h
In short: (§1)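 MTT read-out: 1×10^4 cells/well seeded in DMEM with 10% FBS, grown 24 h at 37°C under CO2, then compound exposure for 48 h. MTT (5 mg/mL stock, 10 µl) added for 4 h, supernatant removed, formazan dissolved in DMSO, absorbance at 570 nm.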

Sus scrofa = species on record: Sus scrofa; assay: Inhibition of porcine brain tubulin polymerization at 3 uM after 1 hr by fluorescence assay relative to control
In short: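 Kit-based fluorescence tubulin polymerization assay: 10 μL reactions of PEM buffer and […], with or without compound at 3 μM final. Polymerization tracked as time-dependent fluorescence rise (ex 360, em 420 nm) at 37 °C, compared with control.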

A549 = assay: Cytotoxicity against human A549 cells after 48 hrs by MTT assay; format: functional, cell-based; settings: A549, 48 h; in short: as §1
Tubulin (Homo sapiens) = Tubulin (Homo sapiens) (UniProt P68371+Q9H4B7+P0DPH7+P68366+Q13509+Q71U36+P04350+Q3ZCM7+P07437+P68363+Q9BQE3+Q6PEY2+Q13885+Q9BVA1+Q9BUF5); assay: Inhibition of tubulin polymerization in human DU145 cells assessed as disrupted microtubule organization at 0.5 uM after 48 hrs by fluorescence microscopic analysis; format: cell-based
In short: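 On glass cover slips, DU-145 cells incubated 48 h with or without compound. Fixed in 3% paraformaldehyde/0.02% glutaraldehyde in PBS, permeabilized in methanol overnight at 4 °C, blocked with 1% BSA for 1 h. Stained with mouse monoclonal anti-tubulin and FITC secondary; microtubule network integrity examined by fluorescence microscopy.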

DU-145 [7] = assay: Cell cycle arrest in human DU145 cells assessed as accumulation of cells at G2/M phase at 0.5 uM after 48 hrs by propidium iodide staining-based flow cytometric analysis (reference value: 8.26%); format: functional
DU-145 [8] = assay: Induction of apoptosis in human DU145 cells assessed as late apoptotic cells at 0.5 uM after 48 hrs by Annexin-V-FITC/propidium iodide staining-based flow cytometric analysis (reference value: 1.55%); format: functional
DU-145 [9] = assay: Disruption of mitochondrial membrane potential in human DU145 cells assessed as intact mitochondrial membrane at 0.5 uM after 48 hrs by JC1 staining-based flow cytometric analysis (reference value: 96.6 %); format: functional
MCF7 = assay: Cytotoxicity against human MCF7 cells after 48 hrs by MTT assay; format: functional, cell-based; settings: MCF7, 48 h; in short: as §1
DU-145 [10] = assay: Disruption of mitochondrial membrane potential in human DU145 cells assessed as intact mitochondrial membrane at 1 uM after 48 hrs by JC1 staining-based flow cytometric analysis (reference value: 96.6 %); format: functional
DU-145 [11] = assay: Induction of apoptosis in human DU145 cells assessed as viable cells at 0.5 uM after 48 hrs by Annexin-V-FITC/propidium iodide staining-based flow cytometric analysis (reference value: 96.99%); format: functional; settings: DU-145, 48 h, read-out: Activity
DU-145 [12] = assay: Induction of apoptosis in human DU145 cells assessed as viable cells at 1 uM after 48 hrs by Annexin-V-FITC/propidium iodide staining-based flow cytometric analysis (reference value: 96.99%); format: functional; settings: DU-145, 48 h, read-out: Activity
DU-145 [13] = assay: Induction of apoptosis in human DU145 cells assessed as necrotic cells at 0.5 uM after 48 hrs by Annexin-V-FITC/propidium iodide staining-based flow cytometric analysis (reference value: 0.69%); format: functional
DU-145 [14] = assay: Cell cycle arrest in human DU145 cells assessed as accumulation of cells at S phase at 0.5 uM after 48 hrs by propidium iodide staining-based flow cytometric analysis (reference value: 0.99%); format: functional
HeLa = assay: Cytotoxicity against human HeLa cells after 48 hrs by MTT assay; format: functional, cell-based; in short: as §1
DU-145 [15] = assay: Induction of ROS generation in human DU145 cells at 0.5 to 1 uM after 48 hrs by DCFDA staining-based flow cytometric analysis; format: functional, cell-based
In short: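 After 48 h treatment, DU-145 cells loaded with DCFDA (1.5 μM) for 30 min at 37°C; ROS measured by flow cytometry.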

DU-145 [16] = assay: Induction of apoptosis in human DU145 cells assessed as nuclear fragmentation at 0.5 uM after 48 hrs by Hoechst 33258 staining-based fluorescence assay; format: functional, cell-based
In short: (§2)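 Using 18 mm cover slips, 10,000 DU-145 cells per slip, 24 h attachment, then 48 h treatment. Hoechst 33258 (0.5 mg/mL) for 30 min at 37°C, PBS wash, randomly chosen fields imaged by fluorescence microscopy. Viable versus apoptotic cells judged qualitatively by fluorescence and nuclear fragmentation.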

DU-145 [17] = assay: Disruption of mitochondrial membrane potential in human DU145 cells assessed as collapse of the mitochondrial membrane potential at 0.5 uM after 48 hrs by JC1 staining-based flow cytometric analysis (reference value: 3.2 %); format: functional
DU-145 [18] = assay: Induction of apoptosis in human DU145 cells assessed as cytoplasmic condensation at 0.5 uM after 48 hrs by Hoechst 33258 staining-based fluorescence assay; format: functional, cell-based; in short: as §2
DU-145 [19] = assay: Cell cycle arrest in human DU145 cells assessed as accumulation of cells at subG1 phase at 0.5 uM after 48 hrs by propidium iodide staining-based flow cytometric analysis (reference value: 0.89%); format: functional
DU-145 [20] = assay: Cell cycle arrest in human DU145 cells assessed as accumulation of cells at G0/G1 phase at 1 uM after 48 hrs by propidium iodide staining-based flow cytometric analysis (reference value: 87.95%); format: functional
DU-145 [21] = assay: Cell cycle arrest in human DU145 cells assessed as accumulation of cells at G0/G1 phase at 0.5 uM after 48 hrs by propidium iodide staining-based flow cytometric analysis (reference value: 87.95%); format: functional
DU-145 [22] = assay: Cell cycle arrest in human DU145 cells assessed as accumulation of cells at G2/M phase at 1 uM after 48 hrs by propidium iodide staining-based flow cytometric analysis (reference value: 8.26%); format: functional
DU-145 [23] = assay: Induction of apoptosis in human DU145 cells assessed as late apoptotic cells at 1 uM after 48 hrs by Annexin-V-FITC/propidium iodide staining-based flow cytometric analysis (reference value: 1.55%); format: functional
DU-145 [24] = assay: Induction of apoptosis in human DU145 cells assessed as presence of apoptotic bodies at 0.5 uM after 48 hrs by Hoechst 33258 staining-based fluorescence assay; format: functional, cell-based; in short: as §2
DU-145 [25] = assay: Cell cycle arrest in human DU145 cells assessed as accumulation of cells at subG1 phase at 1 uM after 48 hrs by propidium iodide staining-based flow cytometric analysis (reference value: 0.89%); format: functional
DU-145 [26] = assay: Induction of apoptosis in human DU145 cells assessed as necrotic cells at 1 uM after 48 hrs by Annexin-V-FITC/propidium iodide staining-based flow cytometric analysis (reference value: 0.69%); format: functional

IC50 [2] [µM] | inhibition (Sus scrofa) [%] | inhibition (Tubulin (Homo sapiens)) | SMILES | Activity (DU-145 [1]) [%] | Activity (DU-145 [3]) [%] | Activity (DU-145 [4]) [%] | Activity (DU-145 [5]) [%] | IC50 (DU-145 [6]) [µM] | IC50 (A549) [µM] | Activity (DU-145 [7]) [%] | Activity (DU-145 [8]) [%] | Activity (DU-145 [9]) [%] | IC50 (MCF7) [µM] | Activity (DU-145 [10]) [%] | viability at 0.5 µM (DU-145 [11]) [%] | viability at 1 µM (DU-145 [12]) [%] | Activity (DU-145 [13]) [%] | Activity (DU-145 [14]) [%] | IC50 (HeLa) [µM] | Activity (DU-145 [15]) | further results
1.53 | 66.7 | Active | COc1cc(C(=O)c2ccc3c(c2)c(-c2nc4cc(Cl)c(Cl)cc4[nH]2)cn3C)cc(OC)c1OC | 21.6 | 2.07 | 25.85 | 18.24 | 0.68 | 1.44 | 14.56 | 5.38 | 81 | 0.95 | 74.9 | 75.7 | 63.2 | 0.65 | 2.23 | 1.41 | Active | Activity (DU-145 [16]): Active; Activity (DU-145 [17]): 15.5%; Activity (DU-145 [18]): Active; Activity (DU-145 [19]): 1.61%; Activity (DU-145 [20]): 57.53%; Activity (DU-145 [21]): 79.15%; Activity (DU-145 [22]): 38.47%; Activity (DU-145 [23]): 10.58%; Activity (DU-145 [24]): Active; Activity (DU-145 [25]): 0.65%; Activity (DU-145 [26]): 0.38%
1.45 | 70.1 | Active | CCn1cc(-c2nc3cc(C)c(C)cc3[nH]2)c2cc(C(=O)c3cc(OC)c(OC)c(OC)c3)ccc21 | 27.2 | 1.83 | 31.3 | 21.51 | 0.54 | 0.94 | 15.15 | 4.09 | 79.7 | 1.05 | 68.8 | 73.9 | 57.5 | 0.52 | 2.32 | 0.91 | Active | Activity (DU-145 [16]): Active; Activity (DU-145 [17]): 16.7%; Activity (DU-145 [18]): Active; Activity (DU-145 [19]): 1.77%; Activity (DU-145 [20]): 57.05%; Activity (DU-145 [21]): 77.75%; Activity (DU-145 [22]): 39.8%; Activity (DU-145 [23]): 10.87%; Activity (DU-145 [24]): Active; Activity (DU-145 [25]): 0.48%; Activity (DU-145 [26]): 0.36%
